Test results published in ChEMBL document CHEMBL4118057, “Cytotoxic Bagremycins from Mangrove-Derived Streptomyces sp. Q22” (J Nat Prod, 2017).
Calls of active or inactive are those of the source. No cut-off for these calls is given here.

Experiments:
[1] = tested on: Escherichia coli; test: Antimicrobial activity against Escherichia coli ATCC 25922 after 12 hrs by micro broth dilution method; type: functional, organism-based
How it was run: (§1)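 Micro broth dilution: compound stock serially diluted with 50% DMSO (final volume 200 μL), inoculated with 2 μL of 10^8 cf/mL culture, incubated 37 °C for 12 h. Clear wells and the next dilutions plated on nutrient agar, incubated 37 °C for 12 h. MIC taken as the dilution that inhibited growth.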

[2] = tested on: U-87 MG; test: Induction of apoptosis in human U87MG cells assessed as increase in total apoptotic cells at 2.2 uM after 24 hrs by annexin-V-FITC/propidium iodide staining based flow cytometric method relative to control; type: functional, U-87MG ATCC
How it was run: (§2)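 U87MG cells were exposed for 24, 48 or 72 h, and 1 × 10^6 cells were harvested and washed in cold PBS. They were stained in binding buffer with annexin V-FITC and PI for 15 min at room temperature. Flow cytometry used 488 nm excitation with emission at 530/575 nm. Early plus late apoptotic cells were summed, and the untreated control was subtracted.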

[3] = tested on: Staphylococcus aureus; test: Antimicrobial activity against methicillin-resistant Staphylococcus aureus ATCC 43300 after 12 hrs by micro broth dilution method; type: functional, organism-based
How it was run: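 Test compounds serially diluted in 50% DMSO in broth microdilution plates. Each well received 2 μL of a 10^8 cf/mL culture, then incubated at 37 °C for 12 h overnight and read by eye. Clear wells and the next dilutions were plated on nutrient agar for 12 h at 37 °C. MIC was taken as the growth-inhibiting dilution. Gentamicin served as positive control.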

[4] = tested on: U-87 MG; test: Cell cycle arrest in human U87MG cells assessed as accumulation at S phase at 8.8 uM after 12 hrs by propidium iodide staining based flow cytometric method (reference value: 32.49%); type: functional, U-87MG ATCC
[5] = tested on: U-87 MG; test: Cell cycle arrest in human U87MG cells assessed as accumulation at G2/M phase at 8.8 uM after 12 hrs by propidium iodide staining based flow cytometric method (reference value: 9.37%); type: functional, U-87MG ATCC
[6] = tested on: Candida albicans; test: Antimicrobial activity against Candida albicans after 12 hrs by micro broth dilution method; type: functional, organism-based; how it was run: as §1
[7] = tested on: U-87 MG; test: Cell cycle arrest in human U87MG cells assessed as accumulation at S phase at 2.2 uM after 12 hrs by propidium iodide staining based flow cytometric method (reference value: 32.49%); type: functional, U-87MG ATCC
[8] = tested on: U-87 MG; test: Induction of apoptosis in human U87MG cells assessed as increase in total apoptotic cells at 4.4 uM after 24 hrs by annexin-V-FITC/propidium iodide staining based flow cytometric method relative to control; type: functional, U-87MG ATCC; how it was run: as §2
[9] = tested on: U-87 MG; test: Cell cycle arrest in human U87MG cells assessed as accumulation at G2/M phase at 4.4 uM after 12 hrs by propidium iodide staining based flow cytometric method (reference value: 9.37%); type: functional, U-87MG ATCC
[10] = tested on: U-87 MG; test: Induction of apoptosis in human U87MG cells assessed as increase in total apoptotic cells at 4.4 uM after 72 hrs by annexin-V-FITC/propidium iodide staining based flow cytometric method relative to control; type: functional, U-87MG ATCC; how it was run: as §2
[11] = tested on: U-87 MG; test: Cell cycle arrest in human U87MG cells assessed as increase in accumulation at G0/G1 phase at 2.2 uM after 12 hrs by propidium iodide staining based flow cytometric method relative to control; type: functional, U-87MG ATCC
[12] = tested on: U-87 MG; test: Induction of apoptosis in human U87MG cells assessed as increase in total apoptotic cells at 4.4 uM after 48 hrs by annexin-V-FITC/propidium iodide staining based flow cytometric method relative to control; type: functional, U-87MG ATCC; how it was run: as §2
[13] = tested on: U-87 MG; test: Cell cycle arrest in human U87MG cells assessed as accumulation at G2/M phase at 2.2 uM after 12 hrs by propidium iodide staining based flow cytometric method (reference value: 9.37%); type: functional, U-87MG ATCC
[14] = tested on: U-87 MG; test: Cytotoxicity against human U87MG cells after 72 hrs by sulforhodamine B assay; type: functional, cell-based, U-87MG ATCC
How it was run: (§3)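 SRB assay. C6 and U251 in DMEM with 10% FBS, SHG44 in RPMI-1640, all at 37 °C, 5% CO2. Cells adhered 24 h, then were exposed to a range of concentrations for 72 h. Fixed in cold 50% TCA at 4 °C for 1 h, stained with 0.4% SRB for 10 min, rinsed with 1% acetic acid. Dye dissolved in 10 mM Tris, OD read at 515 nm. Viability taken as treated/control OD; IC50 by logistic fit; n = 5.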

[15] = tested on: U-87 MG; test: Cell cycle arrest in human U87MG cells assessed as increase in accumulation at G0/G1 phase at 4.4 uM after 12 hrs by propidium iodide staining based flow cytometric method relative to control; type: functional, U-87MG ATCC
[16] = tested on: U-87 MG; test: Induction of apoptosis in human U87MG cells assessed as increase in total apoptotic cells at 2.2 uM after 72 hrs by annexin-V-FITC/propidium iodide staining based flow cytometric method relative to control; type: functional, U-87MG ATCC; how it was run: as §2
[17] = tested on: U-251; test: Cytotoxicity against human U251 cells after 72 hrs by sulforhodamine B assay; type: functional, cell-based; conditions: U-251, 72 h; how it was run: as §3
[18] = tested on: U-87 MG; test: Cell cycle arrest in human U87MG cells assessed as accumulation at S phase at 4.4 uM after 12 hrs by propidium iodide staining based flow cytometric method (reference value: 32.49%); type: functional, U-87MG ATCC
[19] = tested on: U-87 MG; test: Induction of apoptosis in human U87MG cells assessed as increase in total apoptotic cells at 2.2 uM after 48 hrs by annexin-V-FITC/propidium iodide staining based flow cytometric method relative to control; type: functional, U-87MG ATCC; how it was run: as §2
[20] = Cytotoxicity against human SHG44 cells after 72 hrs by sulforhodamine B assay; type: functional, cell-based; conditions: SHG-44, 72 h; how it was run: as §3
[21] = tested on: U-87 MG; test: Cell cycle arrest in human U87MG cells assessed as increase in accumulation at G0/G1 phase at 8.8 uM after 12 hrs by propidium iodide staining based flow cytometric method relative to control; type: functional, U-87MG ATCC
[22] = tested on: C6; test: Cytotoxicity against rat C6 cells after 72 hrs by sulforhodamine B assay; type: functional, cell-based; conditions: C6, 72 h; how it was run: as §3
[23] = tested on: U-87 MG; test: Induction of apoptosis in human U87MG cells assessed as increase in total apoptotic cells at 10 uM after 72 hrs by annexin-V-FITC/propidium iodide staining based flow cytometric method relative to control; type: functional, U-87MG ATCC; how it was run: as §2
[24] = tested on: U-87 MG; test: Induction of apoptosis in human U87MG cells assessed as increase in total apoptotic cells at 10 uM after 48 hrs by annexin-V-FITC/propidium iodide staining based flow cytometric method relative to control; type: functional, U-87MG ATCC; how it was run: as §2
[25] = tested on: U-87 MG; test: Cell cycle arrest in human U87MG cells assessed as accumulation at G2/M phase at 0.8 uM after 12 hrs by propidium iodide staining based flow cytometric method (reference value: 9.37%); type: functional, U-87MG ATCC
[26] = tested on: U-87 MG; test: Induction of apoptosis in human U87MG cells assessed as increase in total apoptotic cells at 10 uM after 24 hrs by annexin-V-FITC/propidium iodide staining based flow cytometric method relative to control; type: functional, U-87MG ATCC; how it was run: as §2
[27] = tested on: U-87 MG; test: Cell cycle arrest in human U87MG cells assessed as accumulation at S phase at 0.8 uM after 12 hrs by propidium iodide staining based flow cytometric method (reference value: 32.49%); type: functional, U-87MG ATCC
[28] = tested on: U-87 MG; test: Cell cycle arrest in human U87MG cells assessed as increase in accumulation at G0/G1 phase at 0.8 uM after 12 hrs by propidium iodide staining based flow cytometric method relative to control; type: functional, U-87MG ATCC

SMILES	Activity [1]	Activity [3]	Activity [6]	IC50 [14] [µM]	IC50 [17] [µM]	IC50 [20] [µM]	IC50 [22] [µM]	other results
C=Cc1ccc(OC(=O)c2ccc(O)c(N)c2SC[C@@H](NC(C)=O)C(=O)O)cc1	inactive	inactive	inactive	2.2	4.3	2.4	6.4	Activity [2]: 0.96%; Activity [4]: 13.77%; Activity [5]: 7.53%; Activity [7]: 27.23%; Activity [8]: 3.36%; Activity [9]: 8.92%; Activity [10]: 93%; Activity [11]: 5.71%; Activity [12]: 61.16%; Activity [13]: 8.92%; Activity [15]: 16.18%; Activity [16]: 58.32%; Activity [18]: 16.76%; Activity [19]: 20.59%; Activity [21]: 20.56%
C=Cc1ccc(O[C@H]2O[C@H](CO)[C@H](O)[C@H](O)[C@H]2O)cc1	inactive	inactive	inactive	–	–	–	–	–
C=Cc1ccc(OC(=O)c2ccc(O)c(NC(C)=O)c2)cc1	inactive	inactive	inactive	10.2	9.7	7.3	13.3	–
C=Cc1ccc(OC(=O)c2ccc(O)c(N)c2)cc1	inactive	inactive	inactive	–	–	–	–	–
C=Cc1ccc(OC(=O)c2ccc(O)cc2)cc1	inactive	inactive	inactive	–	–	–	–	–
C=Cc1ccc(O)cc1	inactive	inactive	inactive	–	–	–	–	–
C=Cc1ccc(OC(=O)c2ccc(O)c(N)c2S)cc1	inactive	inactive	inactive	–	–	–	–	–
COc1cccc2c1C(=O)c1c(O)c3c(c(O)c1C2=O)C[C@@](O)(C(=O)CO)C[C@@H]3O[C@H]1C[C@H](N)[C@H](O)[C@H](C)O1 [DOXORUBICIN]	–	–	–	0.4	3.3	1.9	0.5	Activity [23]: 26.87%; Activity [24]: 10.42%; Activity [25]: 6.28%; Activity [26]: 3.17%; Activity [27]: 10.84%; Activity [28]: 24.74%
O=C1Oc2ccc(cc2)[C@H](O)CNc2cc1ccc2O	inactive	inactive	inactive	–	–	–	–	–
